Source: ChEMBL document CHEMBL4177753, “Structural Modification of Natural Product Ganomycin I Leading to Discovery of a α-Glucosidase and HMG-CoA Reductase Dual Inhibitor Improving Obesity and Metabolic Dysfunction in Vivo” (J Med Chem, 2018)
The source made the active and inactive calls. No cut-off for these calls is given here.

Key:
Mus musculus [1] = assay: In vivo inhibition of alpha-glucosidase activity in ob/ob mouse assessed as accumulation of carbohydrate in lower part of small intestine at 3 mg/kg administered daily via oral gavage for 31 days; assay type: functional, organism-based
Fusobacterium = assay: Decrease in Fusobacterium levels in cecum of ob/ob mouse at 3 mg/kg administered daily via oral gavage for 31 days by 16S rRNA gene high-throughput sequencing method; assay type: functional, organism-based
In short: (§1)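 Male ob/ob mice dosed daily by gavage at 1.0 or 3.0 mg/kg, compared with vehicle group. DNA extracted from about 150 mg caecum contents. 16S rRNA V3–V4 region amplified and sequenced on Illumina HiSeq PE250. Community compared by NMDS/MRPP; discriminant taxa identified by LEfSe.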

Mus musculus [2] = assay: Antiobesity activity in ob/ob mouse assessed as cumulative food intake at 3 mg/kg administered daily via oral gavage for 25 days relative to vehicle-treated control
Mus musculus [3] = assay: Antiobesity activity in ob/ob mouse assessed as reduction in weight gain at 3 mg/kg administered daily via oral gavage for 31 days relative to vehicle-treated control; assay type: functional; parameters: scale not given: the % may be the effect or the level left
In short: (§2)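 Male ob/ob mice, n = 10 per group, grouped by blood glucose and body weight. Daily gavage at 0.3, 1.0 or 3.0 mg/kg in soybean vehicle, with soybean vehicle controls and C57BL/6J controls. Body weight, cumulative food intake, LEE index, fat mass and lean mass recorded. Mean ± SEM, one-way ANOVA with Tukey test.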

Mus musculus [4] = assay: Reduction of plasma LPS levels in antibiotic-treated ob/ob mouse at 3 mg/kg administered daily via oral gavage for 3 weeks by ELISA; assay type: functional, organism-based
In short: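 Male ob/ob mice treated daily by gavage (soybean vehicle); plasma LPS and TNF-α quantified by ELISA kits. For antibiotic groups, ob/ob mice first received an oral antibiotic cocktail (ampicillin 1 g/L, vancomycin, neomycin, gentamycin, erythromycin) for three weeks, then 3.0 mg/kg/day; n = 8 per group.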

Mus musculus [5] = assay: Antiobesity activity in ob/ob mouse assessed as reduction in LEE index at 3 mg/kg administered daily via oral gavage for 31 days relative to vehicle-treated control; assay type: functional, organism-based; in short: as §2
Mus musculus [6] = assay: Upregulation of ZO-1 mRNA expression in ob/ob mouse ileum at 3 mg/kg administered daily via oral gavage for 31 days by RNA-seq analysis; assay type: functional, organism-based
Mus musculus [7] = assay: Toxicity in C57BL/6J mouse assessed as effect on plasma ALT levels at 30 mg/kg administered daily via oral gavage for 3 months; assay type: organism-based; conditions: in vivo
In short: (§3)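 Long-term safety study in C57BL/6J mice, 20 male and 20 female, sorted by gender, blood glucose and body weight into four groups (n = 10 each). Treated groups of each sex got 30.0 mg/kg daily by oral gavage in soybean vehicle. Vehicle groups got an equal volume of soybean. Dosing ran three months, with behavior, survival, body weight, blood glucose, liver function and organ coefficients recorded.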

Mus musculus [8] = assay: Hypolipidemic activity in antibiotic-treated ob/ob mouse assessed as decrease in plasma triglycerides levels at 3 mg/kg administered daily via oral gavage for 3 weeks; assay type: functional, organism-based
In short: (§4)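 Male ob/ob mice pretreated three weeks with ampicillin (1 g/L), vancomycin, neomycin, gentamycin and erythromycin. Groups of n = 8 given 3.0 mg/kg/day orally in soybean vehicle versus vehicle. Plasma and hepatic lipids, fasting glucose, OGTT (glucose 2 g/kg after overnight fast) and HbA1c measured.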

Alphaproteobacteria = assay: Decrease in Alphaproteobacteria levels in cecum of ob/ob mouse at 1 to 3 mg/kg administered daily via oral gavage for 31 days by 16S rRNA gene high-throughput sequencing method; assay type: functional, organism-based; in short: as §1
Mus musculus [9] = assay: Hypoglycemic activity in ob/ob mouse assessed as decrease in fasting blood glucose levels administered daily via oral gavage for 28 days; assay type: functional, organism-based
In short: (§5)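 Male ob/ob mice, n = 10 per group, daily gavage at 0.3, 1.0 or 3.0 mg/kg in soybean vehicle. Fasting and free-diet blood glucose and HbA1c measured.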

Mus musculus [10] = assay: Hypolipidemic activity in antibiotic-treated ob/ob mouse assessed as decrease in plasma total cholesterol levels at 3 mg/kg administered daily via oral gavage for 3 weeks; assay type: functional, organism-based; in short: as §4
Mus musculus [11] = assay: Upregulation of occludin mRNA expression in ob/ob mouse ileum at 3 mg/kg administered daily via oral gavage for 31 days by RNA-seq analysis; assay type: functional, organism-based
Neisseria = assay: Decrease in Neisseri levels in cecum of ob/ob mouse at 3 mg/kg administered daily via oral gavage for 31 days by 16S rRNA gene high-throughput sequencing method; assay type: functional, organism-based; in short: as §1
Mus musculus [12] = assay: Toxicity in C57BL/6J mouse assessed as effect on behavior at 30 mg/kg administered daily via oral gavage for 3 months; assay type: organism-based; conditions: in vivo; in short: as §3
Mus musculus [13] = assay: Hypoglycemic activity in ob/ob mouse assessed as decrease in free diet blood glucose levels administered daily via oral gavage for 28 days; assay type: functional, organism-based; in short: as §5
Mus musculus [14] = assay: Reduction of liver TNF-alpha levels in ob/ob mouse at 3 mg/kg administered daily via oral gavage for 31 days by DAPI staining/immunofluorescence-based confocal microscopic method; assay type: functional, organism-based
In short: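 Liver from ob/ob mice dosed at 3.0 mg/kg by gavage; tissue methanol-fixed, blocked in PBS with 5% BSA, stained with anti-TNFα (1:200) and Alexa Fluor 610 secondary (1:250), nuclei with DAPI; confocal imaging, per-cell TNFα expression quantified.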

Mus musculus [15] = assay: Hypoglycemic activity in antibiotic-treated ob/ob mouse assessed as decrease in blood glucose AUC at 3 mg/kg administered daily via oral gavage for 3 weeks by OGTT; assay type: functional, organism-based; in short: as §4
Mus musculus [16] = assay: Upregulation of Muc-1 mRNA expression in ob/ob mouse ileum at 3 mg/kg administered daily via oral gavage for 31 days by RNA-seq analysis; assay type: functional, organism-based
[17] = AUC (0 to t) in Sprague-Dawley rat at 2 mg/kg, po; assay type: ADME, organism-based; conditions: in vivo
In short: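 Male Sprague-Dawley rats (n = 6, 0.21–0.23 kg), single oral dose 2.0 mg/kg. Orbital blood sampled 0–16 h into heparinized tubes. Plasma was protein-precipitated with methanol, with internal standard added. Quantified by UPLC-ESI(+)-QTOF-MS in SIM mode on a C18 column with a methanol/0.3% formic acid water gradient. Linear range 0.54–107 ng/ml.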

[18] = Tmax in Sprague-Dawley rat at 2 mg/kg, po; assay type: ADME, organism-based; conditions: in vivo
In short: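 Six male Sprague-Dawley rats (0.21–0.23 kg) dosed orally at 2.0 mg/kg; blood from orbital vein at 0–16 h into heparinized tubes; plasma protein precipitated with methanol plus internal standard. Quantified by UPLC–Q-TOF MS, ESI positive, single ion monitoring (m/z 367.2637); linear range 0.54–107 ng/ml.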

Mus musculus [19] = assay: Antiobesity activity in C57BL/6J DIO mouse assessed as reduction in weight gain at 3 mg/kg administered daily via oral gavage for 5 weeks relative to vehicle-treated control; assay type: functional; parameters: scale not given: the % may be the effect or the level left
In short: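 Male C57BL/6J mice on high-fat diet, n = 8 per group, grouped by blood glucose and body weight. Daily oral gavage at 0.3, 1.0 or 3.0 mg/kg in soybean vehicle for 5 weeks. Vehicle groups were on normal diet and on high-fat diet.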

Mus musculus [20] = assay: Hypoglycemic activity in C57BL/6J DIO mouse assessed as increase in insulin sensitive index at 0.3 to 3 mg/kg administered daily via oral gavage for 5 weeks; assay type: functional, organism-based
In short: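 Male high-fat-diet C57BL/6J mice, daily gavage at 0.3–3.0 mg/kg for 5 weeks. ISI calculated as […].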

With `CC(C)=CCC/C(C)=C/CCC1=C[C@H](c2ccc(C(C)(C)C)cc2)OC1=O` the inhibition (Mus musculus [1]) was “Active”, the Activity (Fusobacterium) was “Active” and the Activity (Mus musculus [2]) was 78%. The Activity (Mus musculus [3]) was 68%, the Activity (Mus musculus [4]) was “inactive” and the Activity (Mus musculus [5]) was “Active”. The Activity (Mus musculus [6]) was “Active”, the Activity (Mus musculus [7]) was “Non-Toxic” and the Activity (Mus musculus [8]) was “Active”. For the same molecule, the Activity (Alphaproteobacteria) was “Active”, the Activity (Mus musculus [9]) was “Dose-dependent effect” and the Activity (Mus musculus [10]) was “inactive”. The Activity (Mus musculus [11]) was “Active”, the Activity (Neisseria) was “Active” and the Activity (Mus musculus [12]) was “Non-Toxic”. The Activity (Mus musculus [13]) was “Dose-dependent effect”, the Activity (Mus musculus [14]) was “Active” and the Activity (Mus musculus [15]) was “inactive”. For the same molecule, the Activity (Mus musculus [16]) was “Active”, the AUC(0-t) [17] was 274 ng·h/mL and the Tmax [18] was 7 h. For the same molecule, the Activity (Mus musculus [19]) was 25.4% and the Activity (Mus musculus [20]) was “Active”.
